# Bioassay records: PubChem BioAssay, The Scripps Research Institute Molecular Screening Center
# This is a sample that favours compounds with a hit; in the whole collection about 1.6% have one here.
# UHRF1 binding = blocks human UHRF1 binding to methylated DNA. Q96T88. UHRF1 binding to methylated oligo, TR-FRET. inhibition, % at 4.4 µM. actives 0.75% (n = 370,000); in the data active = inhibition above about 21%;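 note: UHRF1 SRA domain binding a hemimethylated CpG hairpin DNA probe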
# Target sequence (Q96T88 whole entry, looked up, the tested form may be a part): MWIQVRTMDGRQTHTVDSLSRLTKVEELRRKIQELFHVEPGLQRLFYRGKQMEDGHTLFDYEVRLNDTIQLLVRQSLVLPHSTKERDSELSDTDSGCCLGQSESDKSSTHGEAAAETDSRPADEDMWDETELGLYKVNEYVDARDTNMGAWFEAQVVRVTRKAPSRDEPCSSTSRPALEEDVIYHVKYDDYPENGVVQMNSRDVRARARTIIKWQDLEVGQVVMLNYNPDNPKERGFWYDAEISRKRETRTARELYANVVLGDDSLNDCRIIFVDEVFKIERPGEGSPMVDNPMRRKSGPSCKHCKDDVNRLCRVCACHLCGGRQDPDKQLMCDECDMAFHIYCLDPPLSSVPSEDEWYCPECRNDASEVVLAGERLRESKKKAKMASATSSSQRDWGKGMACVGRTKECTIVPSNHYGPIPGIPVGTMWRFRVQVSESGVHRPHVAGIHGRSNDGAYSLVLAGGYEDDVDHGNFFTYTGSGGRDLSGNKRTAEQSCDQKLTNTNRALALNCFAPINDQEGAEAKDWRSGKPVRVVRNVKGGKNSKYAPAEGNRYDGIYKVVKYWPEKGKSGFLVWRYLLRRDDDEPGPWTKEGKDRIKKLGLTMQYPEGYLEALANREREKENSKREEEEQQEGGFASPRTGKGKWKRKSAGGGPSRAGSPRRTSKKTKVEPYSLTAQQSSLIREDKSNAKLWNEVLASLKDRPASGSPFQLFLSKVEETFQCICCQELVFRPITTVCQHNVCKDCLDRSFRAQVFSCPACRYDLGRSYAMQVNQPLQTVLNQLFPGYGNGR
# LEDGF integ inh = blocks HIV-1 LEDGF/p75-dependent DNA integration | TR-FRET IN-LEDGF/p75 DNA integration, Eu/Cy5 | inhibition, % at 3.7 µM | actives 0.64% (n = 370,000) | AID 743269;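 active = inhibition above the screen-wide mean plus 3 SD, cut at about 13% in these data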;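 note: signal is the Cy5 over europium emission ratio at 671 and 618 nm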
# MBD2 DNA inh = blocks human MBD2 binding to methylated DNA | Q9UBB5 | TR-FRET, MBD2 binding to methylated oligonucleotide | inhibition, % at 4.4 µM | actives 0.31% (n = 370,000) | AID 686964; in the data active = inhibition above about 13%
# TDP2 inh = TDP2 (human) inhibition, absorbance primary screen. recombinant TDP2, T5PNP hydrolysis, p-nitrophenol absorbance 415 nm. inhibition, % at 12.8 µM. actives 0.34% (n = 370,000). AID 720702;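 active = inhibition above the mean of all tested compounds plus 3 SD, set per campaign, cut at about 25% in these data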
#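 Assay system: recombinant human TDP2 / Reagent: T5PNP substrate at 5 mM, a TopII-DNA adduct mimic / Measured by: epi absorbance from released p-nitrophenol / Evaluation: % inhibition relative to enzyme-containing and enzyme-free wells / Control set: enzyme-free and DMSO wells / Replicates: each compound tested once, singlicate / Schedule: enzyme reaction with compound for 2 h at 37 °C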
# A number is an active result; . = inactive.
SMILES,UHRF1 binding,LEDGF integ inh,MBD2 DNA inh,TDP2 inh
CC(=O)Nc1ccc(NC(=O)CSc2cn(CC(=O)N3CCOCC3)c3ccccc23)cc1,.,.,.,.
Cc1cc(=O)n2c3c(c4c(cc13)c(CN(C)C)cc(=O)n4C)OC2,.,.,.,86.0
CC(C)c1ccccc1NC(=O)[C@@H]1CCCN1S(=O)(=O)c1cccc2cccnc12,.,.,.,.
COc1cccc(NC(=O)N2CCC(NC(=O)C3CCCCC3)CC2)c1,.,.,.,.
CCN(CC(=O)Nc1ccc(OC)cc1)C(=O)c1ccc(NS(=O)(=O)c2ccc(C(C)=O)cc2)cc1,23,.,.,.
O=C(CCN1C(=O)/C(=C\c2ccco2)SC1=S)Nc1ccc(C(=O)O)c(O)c1,62.2,69.9,.,.
Cc1cccc(C)c1NC(=O)COc1ccc2c(C)c(Cc3ccccc3)c(=O)oc2c1C,63.6,.,.,.
CC1=CC(C)(C)N2C(=O)C3(C(C#N)=C(N)OC4=C3C(=O)CC(C)(C)C4)c3cccc1c32 (configuration not stated),21,.,.,.
CC1=CN2C(=N)/C(=C/c3ccco3)C(=O)N=C2S1,.,.,.,.
CCc1ccc(OCC(=O)NC(=S)Nc2ccc(C(C)=O)cc2)c(Br)c1,24,.,.,.
COCCCN(C(=O)c1cc2c(s1)CCC2)c1c(N)n(Cc2ccccc2)c(=O)[nH]c1=O,.,.,.,.
CC(=O)N1CCN(CC(C)(C)NS(=O)(=O)c2ccccc2)CC1,.,.,.,.
Cc1ccc(CNC(=O)CN2C(C)CCCC2C)cc1 (configuration not stated),49,.,.,.
Cc1cccc(NC(=O)CN2C(=O)N/C(=C/c3ccc(C)o3)C2=O)c1,88,.,.,.
COc1ccc2ccccc2c1C=Nn1c(-c2cc(-c3ccccc3)n[nH]2)n[nH]c1=S,.,.,.,.
O=C(CCCCCNC(=O)c1ccccc1)N/N=C/c1ccc(O)cc1O,20.9,.,.,.
CC(C)CCn1c(COc2ccccc2)n[nH]c1=S,21.4,.,.,.
Fc1ccc(CNC(=S)NCc2cccc(Cl)c2)cc1,30,.,.,.
CC(=O)NC1CCCCN(Cc2cccc(F)c2)C1=O (configuration not stated),.,.,.,.
COc1ccc(S(=O)(=O)N2CCCCC2)cc1C(=O)Nc1cc(C)on1,.,.,.,.
Cn1c(CN2CCCC2)c(C#N)c2ccccc21,65,.,.,.
CSc1ccc(OC2CCCCC2NS(=O)(=O)c2ccccc2)cc1 (configuration not stated),98.2,.,.,.
Cc1cc(C)cc(Cn2cc(CN3CC(N4CCN(C)CC4)CS3(=O)=O)nn2)c1 (configuration not stated),24.3,.,.,.
CCCCc1nc(Cl)c(C#N)c2c1CCC2,.,.,.,.
CC(C)(C)Cc1c(-c2cccc(Cl)c2)nc2ccc(Cl)cn12,23.5,.,.,.
SMILES,UHRF1 binding,LEDGF integ inh,MBD2 DNA inh,TDP2 inh
CNc1cccccc1=S,.,23,.,.
COc1ccc(CCN2C(=O)CCC2(C)c2nnnn2-c2c(C)cccc2C)cc1OC (configuration not stated),21.9,.,.,.
CN1C=C/C(=C\c2cc[n+](C)c3ccccc23)c2ccccc21,27.2,.,.,28.0
CC1CC(C)CN(C(=O)c2ccc(CSc3nc4ccncc4[nH]3)cc2)C1 (configuration not stated),34,.,.,.
C=CCN1C(=O)c2n[nH]c(C(C)C)c2C1c1ccccc1 (configuration not stated),.,.,.,.
CCn1c(SCC(=O)NN=Cc2cc(OC)ccc2OC)nnc1-c1ccc(OC)cc1,.,.,.,.
COc1ccc(CNC(=O)c2c(O)c3cc(OC)c(OC)cc3[nH]c2=O)cc1OC,.,.,.,.
COc1ccc(-c2ocnc2C(=O)Nc2ccc(N3CCOCC3)cc2N2CCOCC2)cc1OC,.,.,.,.
COCC#Cc1ccc(CC[C@H]2O[C@H]3CC[C@H](CO)O[C@H]3C[C@H]2n2cc(C(C)(C)O)nn2)cc1,.,.,.,.
CN(C)CCNC(=O)c1ccccc1,.,.,.,.
Cc1ccccc1CN1[C@@H](C)[C@H](c2ccccc2)Oc2cccc(N3CCCC(C)C3)c2S1(=O)=O (some centres not stated),.,.,.,.
CC(=O)c1ccc(S(=O)(=O)N2CCN(C(=O)C(=O)c3cccc(C(F)(F)F)c3)CC2)cc1,.,.,.,.
CCCCN1CC(=O)N2[C@H](C[C@@]3(C)c4ccccc4N(S(=O)(=O)c4ccccc4)[C@@H]23)C1=O,.,.,.,.
NC(=O)c1ccc(NC(=O)CSc2nnc(-c3ccccc3)n2-c2ccccc2)cc1,.,.,.,.
CN(Cc1ccccc1)C(=O)CN1C(=O)NC2(CCCc3sccc32)C1=O (configuration not stated),.,.,.,.
C[C@H]1CCCN1c1cccc2c1S(=O)(=O)N(C1CC1)CCCO2,.,.,.,.
Cc1cc(C)c2c(c1)NC(C(=O)O)C1CC=CC21 (configuration not stated),39,31,16,.
COc1cc(C(=O)N2CCN(S(=O)(=O)c3cccs3)CC2)cc(OC)c1C,24,.,.,.
Cc1nn(CC(=O)O)c(C)c1N,30,.,.,.
Cc1ccc(NC(=O)CN2C(=O)N/C(=C/c3cc(C)n(-c4cccc(C(=O)O)c4)c3C)C2=O)cc1,37,26,.,.
CC1(C)OC(=O)C2=C(CC(CCc3ccccc3)OC2CCc2ccccc2)O1 (configuration not stated),21,.,.,.
CCOc1nc(Nc2ccc(OC)c(Cl)c2)nc(OCC)n1,36.2,.,.,.
CC1CCCC(C)N1/N=C/c1ccc(N(C)C)cc1 (configuration not stated),24,.,.,.
O=C(O)C1CSC(c2ccco2)N1 (configuration not stated),65,48,34,.
COc1cccc(NC(=O)Nc2c(-c3ccc(C)cc3)nc3ncccn23)c1,.,.,.,.
SMILES,UHRF1 binding,LEDGF integ inh,MBD2 DNA inh,TDP2 inh
C/C(=N\Nc1ccc(Cl)c(C(=O)O)c1)c1cc2ccccc2o1,31,.,.,.
CCOc1ccccc1C1CC(=O)Nc2cc3c(cc21)OCCO3 (configuration not stated),23,.,.,.
Cc1ccc(OCC(=O)Nc2ccc(S(=O)(=O)N3CCN(C)CC3)cc2)cc1,45.6,.,.,.
CC(C)C[C@H](NC(C)(C)C(=O)NC1CCCCC1)C(=O)NCCc1c[nH]c2ccccc12,.,.,.,.
COC(=O)[C@H](C(C)C)N1CCc2nnn(Cc3ccccc3)c2-c2cc(F)ccc2S1(=O)=O,.,.,.,.
CC(NC(=O)C1CCN(CCOc2ccc(Cl)cc2)CC1)c1cccc2ccccc12 (configuration not stated),24.5,.,.,.
Fc1ccc(CSc2nnc(CN3CCOCC3)n2-c2ccccc2)c(Cl)c1,43,.,.,.
Cc1cc(C)cc(C(=O)OCCCN(C)C2CN(Cc3cn(Cc4cccc(F)c4)nn3)S(=O)(=O)C2)c1 (configuration not stated),.,.,.,.
CCC(=O)Nc1c(C#N)c2nc3ccccc3nc2n1C1CCCCC1,.,.,.,.
